Converted amounts (≈) assume the structure as drawn. The source made the active and inactive calls. The rule behind the calls is not given here.
Columns and labels:
Leishmania donovani [1] = assay: Antileishmanial activity against promastigotes of Leishmania donovani MHOM/IN/80/Dd8 after 72 hrs by luciferase reporter gene assay relative to control; type: functional
Summary of the method: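 Dd8 promastigotes transfected with firefly luciferase were kept in medium 199 + 10% FCS with antibiotics under G418. Late-log cells were incubated 72 h with serial drug dilutions, with parallel DMSO dilutions as controls. An aliquot was mixed 1:1 with Steady Glo and luminescence read as RLU. % inhibition = (N − n) × 100/N versus untreated control RLU; tested as serial dilutions or single concentration.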

Leishmania donovani [2] = assay: Antileishmanial activity against amastigote of Leishmania donovani MHOM/IN/80/Dd8 infected in mouse J774A1 cells after 72 hrs by luciferase reporter gene assay; type: functional, organism-based; conditions: MHOM/IN/80/Dd8, J774.A1, 72 h, read-out: IC50
Summary of the method: (§1)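 J774A.1 macrophages were seeded at 1.5 × 10⁴ cells/well in RPMI-1640 + 10% FCS, 37 °C, CO₂, for 24 h. They were then infected with stationary-phase luciferase-transfected Dd8 promastigotes (2.25 × 10⁵/well), which transform to amastigotes. Compounds (0.25–10 range) were added in fresh medium for 72 h. Medium was removed, PBS and Steady Glo added, and luminescence read. Inhibition vs untreated controls; IC50 by logit regression.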

[3] = Cytotoxicity against mouse J774A1 cells after 72 hrs by MTT assay; type: cell-based, J774.A1; conditions: read-out: CC50
Summary of the method: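 J774A.1 cells were grown in RPMI + 10% FCS with gentamycin. Exponential cells (1 × 10⁴/well) were exposed to a range of drug concentrations (DMSO stocks diluted in complete medium) for 72 h at 37 °C in humidified CO₂/air. MTT was added, formazan dissolved in DMSO after 15 min shaking, and absorbance read at 544 nm. CC50 is the 50% viability reduction versus medium-only cells.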

[4] = Selectivity index, ratio of CC50 for mouse J774A1 cells to IC50 for amastigote of Leishmania donovani MHOM/IN/80/Dd8; type: functional, J774.A1
Summary of the method: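 Ratio of CC50 (J774A.1 MTT, 72 h) to IC50 against intracellular amastigotes in J774A.1 macrophages (luciferase read-out, 72 h).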

DU-145 [5] = assay: Cytotoxicity against human DU145 cells up to 50 ug/ml by MTT assay; type: functional, cell-based
MCF7 [6] = assay: Cytotoxicity against human MCF7 cells up to 50 ug/ml by MTT assay; type: functional, cell-based
KB [7] = assay: Cytotoxicity against human KB cells up to 50 ug/ml by MTT assay; type: functional, cell-based
C-33-A [8] = assay: Cytotoxicity against human C33A cells up to 50 ug/ml by MTT assay; type: functional, cell-based
Vero [9] = assay: Cytotoxicity against african green monkey Vero cells up to 50 ug/ml by MTT assay; type: cell-based; conditions: chlorocebus sabaeus
DU-145 [10] = assay: Cytotoxicity against human DU145 cells by MTT assay; type: functional, cell-based
MCF7 [11] = assay: Cytotoxicity against human MCF7 cells by MTT assay; type: functional, cell-based
KB [12] = assay: Cytotoxicity against human KB cells by MTT assay; type: functional, cell-based
C-33-A [13] = assay: Cytotoxicity against human C33A cells by MTT assay; type: functional, cell-based
Vero [14] = assay: Cytotoxicity against african green monkey Vero cells by MTT assay; type: cell-based; conditions: chlorocebus sabaeus
Leishmania donovani [15] = assay: Antileishmanial activity against amastigote of Leishmania donovani MHOM/IN/80/Dd8 infected in mouse J774A1 cells at 0.25 to 10 ug/ml after 72 hrs by luciferase reporter gene assay; type: functional, organism-based; conditions: j774.a1; summary of the method: as §1

| SMILES | inhibition (INH) (Leishmania donovani [1]) | IC50 (Leishmania donovani [2]) | CC50 at 72 h [3] | Ratio CC50/IC50 [4] | Activity (DU-145 [5]) | Activity (MCF7 [6]) | Activity (KB [7]) | Activity (C-33-A [8]) | Activity (Vero [9]) | IC50 (DU-145 [10]) | IC50 (MCF7 [11]) | IC50 (KB [12]) | IC50 (C-33-A [13]) | IC50 (Vero [14]) | IC50 (Leishmania donovani [15]) |
| --- | --- | --- | --- | --- | --- | --- | --- | --- | --- | --- | --- | --- | --- | --- | --- |
| Clc1cc(Cl)nc(NCCc2c[nH]c3ccccc23)n1 | 99.78% | 7.34 µg/mL (≈ 23.9 µM) | 20.6 µg/mL (≈ 67 µM) | 2.8 | inactive | inactive | inactive | inactive | Non-toxic |  |  |  |  |  |  |
| c1ccc2c(CCNc3nc(N4CCOCC4)cc(N4CCOCC4)n3)c[nH]c2c1 | 99.72% | 3.05 µg/mL (≈ 7.47 µM) | 19.4 µg/mL (≈ 47.4 µM) | 6.34 |  |  |  |  | Non-toxic |  |  |  |  |  |  |
| CN1CCN(c2cc(N3CCN(C)CC3)nc(NCCc3c[nH]c4ccccc34)n2)CC1 | 100% | 1.74 µg/mL (≈ 4 µM) | 18.4 µg/mL (≈ 42.3 µM) | 10.55 |  |  |  |  |  | 21.3 µg/mL (≈ 49 µM) | 35.2 µg/mL (≈ 81 µM) | 33.4 µg/mL (≈ 76.9 µM) | 26 µg/mL (≈ 59.8 µM) | 29.7 µg/mL (≈ 68.3 µM) |  |
| COc1cc(C2c3[nH]c4ccccc4c3CCN2c2nc(Cl)cc(Cl)n2)cc(OC)c1OC (racemic) | 81.68% | 3.81 µg/mL (≈ 7.85 µM) |  |  | inactive | inactive | inactive | inactive | Non-toxic |  |  |  |  |  |  |
| COc1ccc(C2c3[nH]c4ccccc4c3CCN2c2nc(Cl)cc(Cl)n2)cc1OC (racemic) | 93.06% | 1.93 µg/mL (≈ 4.24 µM) | 29.8 µg/mL (≈ 65.4 µM) | 15.43 | inactive | inactive | inactive | inactive | Non-toxic |  |  |  |  |  |  |
| COc1ccc(C2c3[nH]c4ccccc4c3CCN2c2nc(Cl)cc(Cl)n2)cc1 (racemic) | 81.68% | 3.57 µg/mL (≈ 8.39 µM) |  |  |  |  |  |  |  | 10.1 µg/mL (≈ 23.7 µM) | 5.2 µg/mL (≈ 12.2 µM) | 4.5 µg/mL (≈ 10.6 µM) | 4.2 µg/mL (≈ 9.87 µM) | 9.8 µg/mL (≈ 23 µM) |  |
| COc1ccccc1C1c2[nH]c3ccccc3c2CCN1c1nc(Cl)cc(Cl)n1 (racemic) | 38.79% |  |  |  | inactive | inactive | inactive | inactive | Non-toxic |  |  |  |  |  | Not Active |
| COc1cccc(C2c3[nH]c4ccccc4c3CCN2c2nc(Cl)cc(Cl)n2)c1 (racemic) | 44.33% |  |  |  | inactive | inactive | inactive | inactive | Non-toxic |  |  |  |  |  | Not Active |
| Clc1cc(Cl)nc(N2CCc3c([nH]c4ccccc34)C2c2cccc(Br)c2)n1 (racemic) | 79.65% | 7.79 µg/mL (≈ 16.4 µM) | 14 µg/mL (≈ 29.6 µM) | 1.81 |  |  |  |  |  | 15.8 µg/mL (≈ 33.3 µM) | 23.4 µg/mL (≈ 49.3 µM) | 15.6 µg/mL (≈ 32.9 µM) | 21.7 µg/mL (≈ 45.8 µM) | 24.3 µg/mL (≈ 51.2 µM) |  |
| Clc1cc(Cl)nc(N2CCc3c([nH]c4ccccc34)C2c2ccc3c(c2)OCO3)n1 (racemic) | 33.57% |  |  |  |  |  |  |  |  | 8.9 µg/mL (≈ 20.3 µM) | 4.3 µg/mL (≈ 9.79 µM) | 3.9 µg/mL (≈ 8.88 µM) | 3.3 µg/mL (≈ 7.51 µM) | 8.2 µg/mL (≈ 18.7 µM) | Not Active |
| Clc1cc(Cl)nc(N2CCc3c([nH]c4ccccc34)C2c2ccc(OCc3ccccc3)cc2)n1 (racemic) | 36.85% |  |  |  | inactive | inactive | inactive | inactive | Non-toxic |  |  |  |  |  | Not Active |
